Series [1] concerns Human immunodeficiency virus 1. The series can be described thus: Antiviral activity against wild type HIV1 NL4-3 infected in human TZM-bl cells assessed as reduction in viral infection measured after 1 day by luciferase reporter gene assay based luminiscence assay. It counts as functional, organism-based. As to conditions: Human immunodeficiency virus 1, NL4-3, TZM-bl, 24 h. An outline of the steps:
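TZM-bl cells got a single-round infection with 800 TCID50 of NL4-3 at various compound concentrations, top concentration 100 ng/mL. Luminescence was read 1 day post-infection. EC50 is the concentration giving a 50% decrease in luciferase RLU versus control wells, determined in at least triplicate.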

The nature of series [2]: Cytotoxicity against human TZM-bl cells assessed as reduction in cell viability measured after 1 day by CytoTox-Glo assay. In kind it is cell-based. An outline of the steps: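 TZM-bl cells were cultured 1 day with various compound concentrations, in parallel with the antiviral assay, top concentration 100 ng/mL. Viable cells were measured by CytoTox-Glo. CC50 is the concentration causing a 50% reduction in cell viability.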

Series [3] can be described thus: Selectivity index, ratio of CC50 for human TZM-bl cells to EC50 for wild type HIV1 NL4-3 infected in human TZM-bl cells. In kind it is toxicity, cell-based. As to conditions: read-out: Ratio CC50/EC50. A digest of the protocol: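 Selectivity index is CC50/EC50, with both values from the TZM-bl assays: NL4-3 single-round luciferase infection and CytoTox-Glo viability, each over 1 day.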

For series [4], the system named is Human immunodeficiency virus 1. Description: Antiviral activity against wild type HIV-1 3B infected in human MT4 cells assessed as inhibition of virus-induced cytopathic effect measured after 5 days by MTT assay. It counts as functional, organism-based. As to conditions: Human immunodeficiency virus 1, 3B, MT4, 120 h. A digest of the protocol:
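MT-4 cells at 6 × 10^5 cells/mL were infected with virus stock at 100–300 CCID50 in the presence of serial 5-fold compound dilutions, in triplicate wells. Viability was read by MTT reduction 5 days after infection, with absorbance at 540 and 690 nm and the median OD of three wells used. EC50 is the concentration giving 50% protection from viral cytopathicity.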

Series [5] can be described thus: Cytotoxicity against human MT4 cells assessed as reduction in cell viability measured after 5 days by MTT assay. As to conditions: time 5 day. It counts as cell-based. An outline of the steps: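 Mock-infected MT-4 cells (6 × 10^5 cells/mL) were run in parallel with the infected wells, under serial 5-fold compound dilutions in triplicate. MTT viability was read after 5 days and the median OD of three wells used. CC50 is the concentration that reduced OD540 of the mock-infected cells by 50%.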

The nature of series [6]: Selectivity index, ratio of CC50 for human MT4 cells to EC50 for wild type HIV-1 3B infected in human MT4 cells. It counts as toxicity, cell-based. As to conditions: read-out: Ratio CC50/EC50.
For series [7], the target named is Human immunodeficiency virus type 1 reverse transcriptase (Human immunodeficiency virus 1) (UniProt Q72547). Description: Potency index, ratio of ETV IC50 to test compound IC50 for Inhibition of HIV-1 reverse transcriptase assessed as reduction in biotin-dUTP incorporation into cDNA incubated for 1 hr with DIG-dUTP, biotin-dUTP and dTTP followed by transferring onto streptavidin-coated plate and measured after 1 hr by ELISA. As to conditions: time 2.0 hrs.

Series [8] has as its system Human immunodeficiency virus 1. The series can be described thus: Antiviral activity against HIV-1 harboring reverse transcriptase L100I mutant infected in human MT4 cells assessed as inhibition of virus induced cytopathic effect measured after 5 days by MTT assay. It counts as functional, organism-based. As to conditions: Human immunodeficiency virus 1, MT4, 120 h. A digest of the protocol: (§1)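 MT-4 cells, exponentially growing, resuspended at 6 × 10^5 cells/mL and infected with the mutant HIV-1 stock at 100–300 CCID50. Compounds were added as 5-fold serial dilutions, in triplicate wells, alongside mock-infected wells. After 5 days, viability was read by MTT reduction at 540 and 690 nm using the median OD of three wells. EC50 is the concentration giving 50% protection from viral cytopathogenicity.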

For series [9], the system named is Human immunodeficiency virus 1. Description: Antiviral activity against HIV-1 harboring reverse transcriptase K103N mutant infected in human MT4 cells assessed as inhibition of virus induced cytopathic effect measured after 5 days by MTT assay. It counts as functional, organism-based. As to conditions: Human immunodeficiency virus 1, MT4, 120 h. A digest of the protocol:
as §1

The test system of series [10] is Human immunodeficiency virus 1. The series can be described thus: Antiviral activity against HIV-1 harboring reverse transcriptase Y181C mutant infected in human MT4 cells assessed as inhibition of virus induced cytopathic effect measured after 5 days by MTT assay. In kind it is functional, organism-based. As to conditions: Human immunodeficiency virus 1, MT4, 120 h. An outline of the steps: as §1

Series [11] deals with Human immunodeficiency virus 1. Description: Antiviral activity against HIV-1 harboring reverse transcriptase Y188L mutant infected in human MT4 cells assessed as inhibition of virus induced cytopathic effect measured after 5 days by MTT assay. In kind it is functional, organism-based. As to conditions: Human immunodeficiency virus 1, MT4, 120 h. A digest of the protocol:
as §1

Series [12] deals with Human immunodeficiency virus 1. Description: Antiviral activity against HIV-1 harboring reverse transcriptase E138K mutant infected in human MT4 cells assessed as inhibition of virus induced cytopathic effect measured after 5 days by MTT assay. It counts as functional, organism-based. As to conditions: Human immunodeficiency virus 1, MT4, 120 h. A digest of the protocol:
as §1

The test system of series [13] is Human immunodeficiency virus 1. Description: Antiviral activity against HIV-1 harboring reverse transcriptase F227L/V106A mutant infected in human MT4 cells assessed as inhibition of virus induced cytopathic effect measured after 5 days by MTT assay. In kind it is functional, organism-based. As to conditions: Human immunodeficiency virus 1, MT4, 120 h. A digest of the protocol: as §1

The test system of series [14] is Human immunodeficiency virus 1. Description: Antiviral activity against HIV-1 harboring reverse transcriptase RES056 mutant infected in human MT4 cells assessed as inhibition of virus induced cytopathic effect measured after 5 days by MTT assay. It counts as functional, organism-based. As to conditions: Human immunodeficiency virus 1, MT4, 120 h. A digest of the protocol: as §1

Series [15] deals with Human immunodeficiency virus type 1 reverse transcriptase (Human immunodeficiency virus 1, UniProt Q72547). The series can be described thus: Inhibition of HIV-1 reverse transcriptase assessed as reduction in biotin-dUTP incorporation into cDNA incubated for 1 hr with DIG-dUTP, biotin-dUTP and dTTP followed by transferring onto streptavidin-coated plate and measured after 1 hr by ELISA. A digest of the protocol: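 Recombinant WT HIV-1 RT was tested with a Roche colorimetric kit. Enzyme, reconstituted template, DIG-dUTP, biotin-dUTP and dTTP were incubated 1 h at 37 °C in incubation buffer with or without inhibitor. The mix was then held 1 h at 37 °C on a streptavidin-coated plate, then anti-DIG-POD 1 h at 37 °C, then ABTS at 25 °C, and read at OD405.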

For series [16], the system named is Human immunodeficiency virus 1. Description: Potency index, ratio of nevirapine EC50 to test compound EC50 for antiviral activity against wild type HIV-1 3B infected in human MT4 cells assessed as inhibition of virus-induced cytopathic effect measured after 5 days by MTT assay. It counts as functional. As to conditions: time 5 day.
Series [17] deals with Human immunodeficiency virus 1. The series can be described thus: Potency index, ratio of AZT EC50 to test compound EC50 for antiviral activity against wild type HIV-1 3B infected in human MT4 cells assessed as inhibition of virus-induced cytopathic effect measured after 5 days by MTT assay. It counts as functional. As to conditions: time 5 day.
Series [18] relates to Human immunodeficiency virus 1. Description: Potency index, ratio of EFV EC50 to test compound EC50 for antiviral activity against HIV-1 harboring reverse transcriptase Y188L mutant infected in human MT4 cells assessed as inhibition of virus induced cytopathic effect measured after 5 days by MTT assay. In kind it is functional. As to conditions: time 5 day.
The nature of series [19]: Antiviral activity against HIV-2 ROD infected in human MT4 cells assessed as protection against virus-induced cytopathic effect measured after 5 days by MTT assay. As to conditions: Human immunodeficiency virus 2, ISOLATE ROD, MT4, 120 h.

Where only a bound is given, the exact number is not on record here.

As to `C#CCNC(=O)/C=C/c1cnc(Nc2ccc(C#N)cc2)nc1Oc1c(C)cc(C#N)cc1C`, the EC50 in [1] turned out to be 2.45 nM; in [4], 5.2 nM; in series [8] it was 113 nM; in [9] it was 10.4 nM; in series [10], 61.8 nM; in [11], 64.5 nM. In addition, the EC50 in series [12] is 10.6 nM; in [13], 402 nM; in series [14] it was 1290 nM; in [19], over 141000 nM. Further, the CC50 at 24 h in series [2] was over 222 nM. Further, the selectivity ratio in series [3] is over 91; in [6], 26900. For the same compound, the CC50 at 120 h in series [5] came to 141000 nM. Further, in series [7], the Ratio IC50 is 6. Further, in [15], the IC50 was 59 nM. The results for the “Ratio EC50” value in series [16], in series [17] and in [18] were 16.2, 3.5 and 2.3, respectively.

With `COCCNC(=O)/C=C/c1cnc(Nc2ccc(C#N)cc2)nc1Oc1c(C)cc(C#N)cc1C`, the EC50 was determined as 4.48 nM in [1]; 7.8 nM in series [4]; 166 nM in [8]; 13.7 nM in series [9]; 98 nM in [10]; 90.6 nM in series [11]. Besides, the EC50 in series [12] was 16.5 nM; in series [13], 343 nM; in series [14] it was 1490 nM; in [19], over 267000 nM. Moreover, the CC50 at 24 h in series [2] is over 213 nM. For the same compound, the selectivity ratio in series [3] was over 48; in series [6] it was over 34300. The half-maximal cytotoxic concentration (CC50) at 120 h in [5] is over 267000 nM. Also, the “Ratio EC50” value in series [18] stood at 1.6.

As to `Cc1cc(C#N)cc(C)c1Oc1nc(Nc2ccc(C#N)cc2)ncc1SCC(=O)NCCCN1CCOCC1`, the EC50 in series [1] worked out at 3.77 nM; in [4], 3.7 nM; in [8] it was 16.3 nM; in series [9], 2.2 nM; in [10] it was 19.1 nM; in series [11] it was 38.7 nM. In addition, the EC50 in series [12] was 37.3 nM; in series [13], 182 nM; in series [14] it was 332 nM; in [19], over 24000 nM. In addition, the CC50 at 24 h in series [2] was over 179 nM. The selectivity ratio was over 48 in series [3] and 6540 in series [6]. Moreover, in series [5], the CC50 at 120 h was 24000 nM. The IC50 in [15] was found to be 35 nM.

Take `Cc1cc(C#N)cc(C)c1Oc1nc(Nc2ccc(C#N)cc2)ncc1/C=C/C(=O)NCCCN1CCOCC1`: the EC50 was 3.53 nM in series [1]; 10.5 nM in [4]; 254 nM in [8]; 22 nM in series [9]; 124 nM in series [10]; 212 nM in [11]. For the same compound, the concentration giving a half-maximal response (EC50) in [12] was 22.6 nM; in [13] it was 443 nM; in series [14], 1210 nM; in series [19], over 23000 nM. Moreover, the CC50 at 24 h in [2] is over 186 nM. In addition, the selectivity ratio in [3] is over 53; in series [6], 2200. Besides, the CC50 at 120 h in series [5] came out at 23000 nM.

Turning to `Cc1cc(C#N)cc(C)c1Oc1nc(Nc2ccc(C#N)cc2)ncc1/C=C/C(=O)NCCN1CCN(S(C)(=O)=O)CC1`, the half-maximal effective concentration (EC50) in series [1] is 4.16 nM; in series [4], 6.1 nM; in series [8], 78.6 nM; in series [9], 8.7 nM; in [10] it was 48.6 nM; in series [11], 101 nM. Further, the EC50 in series [12] is 20.9 nM; in series [13], 251 nM; in series [14] it was 808 nM; in series [19], over 5860 nM. For the same compound, in series [2], the CC50 at 24 h was over 166 nM. The selectivity ratio in series [3] is over 40; in series [6], 955. In [5], the CC50 at 120 h is 5900 nM.

These data come from ChEMBL document CHEMBL4819008, “Design, synthesis, and evaluation of "dual-site"-binding diarylpyrimidines targeting both NNIBP and the NNRTI adjacent site of the HIV-1 reverse transcriptase” (Eur J Med Chem, 2021).
